Experiments:
Staphylococcus aureus [1] = assay: Antibacterial activity against Staphylococcus aureus ATCC 9144 after 48 hrs by microdilution method; type: functional; conditions: ATCC 9144, 48 h
How it was run: (§1)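 Broth microdilution (CLSI M07-A9, modified) in Mueller-Hinton broth; inoculum about 2.5-3 × 10^4 cells/ml mixed 1:1 with serial compound dilutions. Stock solutions in up to 100% DMSO, final DMSO ≤1%. Incubated 35 °C for 48 h.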

Escherichia coli [2] = assay: Antibacterial activity against Escherichia coli clinical isolates after 24 hrs by microdilution method; type: functional
How it was run: (§2)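 Clinical isolate screen by broth microdilution with about 1-1.2 × 10^6 cells/ml and 24 h incubation. MIC is the lowest concentration with no growth. For isolate collections, MIC90 is the MIC inhibiting ≥90% of isolates. Multidrug resistance was defined as resistance to at least […] antimicrobial class.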

[3] = system: Corynebacterium glutamicum; assay: Antibacterial activity against Corynebacterium glutamicum ATCC 13032 after 48 hrs by microdilution method; type: functional; conditions: ATCC 13032, 48 h; how it was run: as §1
Klebsiella pneumoniae = assay: Antibacterial activity against Klebsiella pneumoniae clinical isolates after 24 hrs by microdilution method; type: functional; how it was run: as §2
[4] = system: Staphylococcus epidermidis; assay: Antibiofilm activity against Staphylococcus epidermidis RP62A ATCC 35984/CCUG 31568 incubated for 24 +/- 2 hrs by crystal violet staining based assay; type: functional
How it was run: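 Mature S. epidermidis RP62A biofilms: filtered overnight TSB culture adjusted to 2 McFarland, diluted in TSB with 1% glucose to about 6 × 10^6 CFU/ml, grown 24 ± 2 h at 37 °C static, then PBS-washed. Compounds in 50% TSBglu added for 24 ± 2 h at 37 °C. Biomass given as % of untreated control; ≥90% eradication threshold. Compounds tested at 2x, 5x and 10x MIC, 4-8 parallels on 2-3 plates, highest and lowest values excluded.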

Staphylococcus aureus [5] = assay: Antibacterial activity against Staphylococcus aureus clinical isolates after 24 hrs by microdilution method; type: functional; how it was run: as §2
Pseudomonas aeruginosa [6] = assay: Antibacterial activity against Pseudomonas aeruginosa clinical isolates after 24 hrs by microdilution method; type: functional; how it was run: as §2
[7] = Selectivity index, ratio of EC50 for human RBC to MIC for methicillin resistant Staphylococcus epidermidis RP62A ATCC 35984/CCUG 31568; type: toxicity; conditions: human red blood cells (RBC), read-out: Selectivity Index
How it was run: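 SI = hemolytic EC50 / MRSE MIC. Hemolysis: washed human RBCs (heparinized blood, healthy adult donor) at 10% in PBS pH 7.4, mixed 9:1 with serial compound dilutions, 37 °C for 1 h. 0.05% Triton X-100 set 100% lysis, 0.5% DMSO set baseline. MIC from MHB microdilution, 35 °C, […].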

Pseudomonas aeruginosa [8] = assay: Antibacterial activity against Pseudomonas aeruginosa PAO1 DSM 19880 ATCC 15692 after 48 hrs by microdilution method; type: functional; conditions: PAO1 DSM 19880 ATCC 15692, 48 h; how it was run: as §1
Escherichia coli [9] = assay: Antibacterial activity against Escherichia coli ATCC 25922 after 48 hrs by microdilution method; type: functional; conditions: ATCC 25922, 48 h; how it was run: as §1
Enterococcus sp. = assay: Antibacterial activity against Enterococcus sp. clinical isolates after 24 hrs by microdilution method; type: functional; how it was run: as §2
MRC5 = assay: Cytotoxicity against human MRC5 cells after 72 hrs by MTS assay; type: cell-based; conditions: MRC5, 72 h
How it was run: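 MRC-5 lung fibroblasts in DMEM with 10% FBS, 37 °C, 5% CO2; seeded at 4000 cells/well, adhered 24 h, medium replaced. Two-fold dilutions up to 100 µg/ml for 72 h, then MTS for 1 h and absorbance at 485 nm. Controls were 1% DMSO (negative) and 0.5% Triton X-100 (positive). EC50 is the concentration giving 50% inhibition of survival.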

Bacillus subtilis = assay: Antibacterial activity against Bacillus subtilis 168 ATCC 23857 after 48 hrs by microdilution method; type: functional; conditions: subsp. subtilis str. 168 ATCC 23857, 48 h; how it was run: as §1
[10] = system: Staphylococcus epidermidis; assay: Antibacterial activity against methicillin resistant Staphylococcus epidermidis RP62A ATCC 35984/CCUG 31568 after 48 hrs by microdilution method; type: functional; conditions: RP62A ATCC 35984/CCUG 31568, 48 h
How it was run: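 Broth microdilution (modified CLSI M07-A9) against the MRSE reference strain. Inoculum of about 2.5-3 × 10^4 cells/ml in Mueller-Hinton broth mixed 1:1 with serial compound dilutions; final DMSO ≤1%. Incubated 35 °C, 48 h.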

Erythrocyte = assay: Hemolytic activity against human RBC measured after 1 hr; type: cell-based
How it was run: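 Washed human RBCs from a healthy donor (heparinized) at 10% in PBS pH 7.4, mixed 9:1 with serial compound dilutions, 37 °C for 1 h. Baseline set by 0.5% DMSO in 50% PBS, 100% lysis by 0.05% Triton X-100. EC50 is the concentration giving 50% lysis.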

| Compound | MIC (Staphylococcus aureus [1]) [µg/mL] | MIC (Escherichia coli [2]) [µg/mL] | MIC [3] [µg/mL] | MIC (Klebsiella pneumoniae) [µg/mL] | MBIC=>90 [4] [µg/mL] | MIC (Staphylococcus aureus [5]) [µg/mL] | MIC (Pseudomonas aeruginosa [6]) [µg/mL] | selectivity ratio [7] | MIC (Pseudomonas aeruginosa [8]) [µg/mL] | MIC (Escherichia coli [9]) [µg/mL] | MIC (Enterococcus sp.) [µg/mL] | EC50 (MRC5) [µg/mL] | MIC (Bacillus subtilis) [µg/mL] | MIC [10] [µg/mL] | EC50 (Erythrocyte) [µg/mL] |
| --- | --- | --- | --- | --- | --- | --- | --- | --- | --- | --- | --- | --- | --- | --- | --- |
| Cc1cc(C(=O)NCCNC(=N)N)ccc1NS(=O)(=O)c1cc(C(C)(C)C)cc(C(C)(C)C)c1.Cl | 8 | 64 | 4 | > 128 | 40 | 8 | 64 | 26 | > 128 | 32 | 32 | 56 | 8 | 4 | 104 |
| CN(c1ccc(C(=O)NCCN)cc1)S(=O)(=O)c1cc(C(C)(C)C)cc(C(C)(C)C)c1.Cl | 16 |  | 16 |  |  |  |  | 3 | 32 | 16 |  | 5 | 8 | 16 | 53 |
| CC(C)(C)c1cc(C(C)(C)C)cc(S(=O)(=O)NCc2ccc(C(=O)NCCNC(=N)N)cc2)c1.Cl | 16 | 128 | 4 | 128 | 80 | 16 | 64 | 14 | 32 | 32 | 64 | > 100 | 8 | 8 | 113 |
| CC(C)(C)c1cc(C(C)(C)C)cc(S(=O)(=O)NCCCCNC(=N)N)c1.Cl | 8 | 128 | 4 | 128 | 40 | 16 | 64 | 14 | 64 | 64 | 32 | 42 | 16 | 8 | 110 |
| CC(C)(C)c1cc(C(C)(C)C)cc(S(=O)(=O)N2CCC[C@H]2C(=O)NCCNC(=N)N)c1.Cl | 64 |  | 8 |  |  |  |  | > 4 | 128 | > 128 |  | > 100 | 32 | 32 | > 128 |
| CC(C)(C)c1cc(C(C)(C)C)cc(S(=O)(=O)Nc2ccccc2C(=O)NCCNC(=N)N)c1.Cl | 4 | 64 | 4 | 128 |  | 8 | 32 | 10 | 64 | 32 | 32 | 42 | 8 | 8 | 77 |
| Cc1cc(C)cc(S(=O)(=O)Nc2ccc(C(=O)NCCNC(=N)N)cc2)c1.Cl | 128 |  | 64 |  |  |  |  | > 2 | > 128 | > 128 |  | > 100 | 64 | 64 | > 128 |
| CC(C)(C)c1cc(C(C)(C)C)cc(S(=O)(=O)Nc2cc3ccccc3cc2C(=O)NCCN)c1.Cl | 4 | 32 | 2 | 128 |  | 8 | 32 | 5 | 32 | 8 | 8 | 22 | 4 | 4 | 21 |
| CC(C)(C)c1cc(C(C)(C)C)cc(S(=O)(=O)Nc2ccc(CC(=O)NCCN)cc2)c1.Cl | 32 |  | 16 |  |  |  |  | 5 | 64 | 64 |  | 20 | 16 | 16 | 73 |
| CC(C)(C)c1cc(C(C)(C)C)cc(S(=O)(=O)Nc2ccc(C(=O)NCCN)cc2)c1.Cl | 32 |  | 8 |  |  |  |  | 2 | 64 | 64 |  | 25 | 16 | 32 | 63 |
| Cl.N=C(N)NCCNC(=O)c1ccc(NS(=O)(=O)c2ccc3ccccc3c2)cc1 | 64 | > 128 | 32 | > 128 | 160 | 128 | > 128 | > 4 | > 128 | > 128 | > 128 | > 100 | 64 | 32 | > 128 |
| CC(C)(C)c1cc(C(=O)Nc2ccccc2C(=O)NCCNC(=N)N)cc(C(C)(C)C)c1.Cl |  |  |  |  |  |  |  |  |  |  |  | 22 |  |  |  |
| CN(c1ccc(C(=O)NCCCN)cc1)S(=O)(=O)c1cc(C(C)(C)C)cc(C(C)(C)C)c1.Cl | 16 |  | 8 |  |  |  |  | 2 | 32 | 16 |  | 9 | 8 | 16 | 28 |
| CN(c1cccc(C(=O)NCCN)c1)S(=O)(=O)c1cc(C(C)(C)C)cc(C(C)(C)C)c1.Cl | 16 |  | 8 |  |  |  |  | 2 | 32 | 16 |  | 10 | 8 | 16 | 26 |
| CC(C)(C)c1cc(C(C)(C)C)cc(S(=O)(=O)N2CCC(C(=O)NCCNC(=N)N)CC2)c1.Cl | 16 |  | 4 |  | 80 |  |  | 8 | 128 | 64 |  | > 100 | 16 | 16 | 124 |
| CC(C)(C)c1cc(C(C)(C)C)cc(S(=O)(=O)Nc2ccccc2C(=O)NCCN)c1.Cl | 32 | 128 | 16 | 128 |  | 32 | 128 | 2 | 128 | 64 | 32 | 10 | 32 | 32 | 56 |
| CC(C)(C)c1cc(C(C)(C)C)cc(S(=O)(=O)Nc2ccc(CC(=O)NCCNC(=N)N)cc2)c1.Cl | 16 | 64 | 8 | 128 | 40 | 16 | 64 | 13 | 64 | 64 | 32 | 55 | 8 | 8 | 101 |
| CC(C)(C)c1cc(C(C)(C)C)cc(S(=O)(=O)NCc2ccc(C(=O)NCCN)cc2)c1.Cl | 32 |  | 8 |  |  |  |  | 6 | 32 | 32 |  | 20 | 8 | 16 | 92 |
| CC(C)(C)c1cc(C(C)(C)C)cc(S(=O)(=O)Nc2cccc(C(=O)NCCN)c2)c1.Cl | 16 |  | 8 |  |  |  |  | 7 | 64 | 32 |  | 16 | 8 | 8 | 58 |

From ChEMBL document CHEMBL4152356, “Amphipathic sulfonamidobenzamides mimicking small antimicrobial marine natural products; investigation of antibacterial and anti-biofilm activity against antibiotic resistant clinical isolates” (Bioorg Med Chem, 2018)
